Measured values published in ChEMBL document CHEMBL1154674, “Synthesis and evaluation of three 18F-labeled aminophenylbenzothiazoles as amyloid imaging agents” (J Med Chem, 2009).

Tests used:
[1] = Drug level in normal rhesus monkey cerebellum assessed as standard uptake value at 81.2 MBq, iv after 145 mins by microPET; assay type: ADME, organism-based, Macaca mulatta; settings: in vivo
Procedure, shortened: (§1)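 One normal rhesus monkey, each tracer given iv via the vena saphena (81.2, 96.3 or 109.4 MBq), with 1 day between tracer injections. Dynamic brain μPET over 180 min used frames of 5 × 60 s, 5 × 120 s, 9 × 300 s and 12 × 600 s. Images were reconstructed by filtered back projection with a RAMP filter. Regional time-activity curves were expressed as SUV.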

[2] = system: Lung; assay: Drug level in NMRI mouse lung assessed as standard uptake value at 3.7 MBq/mL, iv after 2 mins by gamma counting; assay type: ADME, organism-based; settings: in vivo
Procedure, shortened: (§2)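 Male NMRI mice (30-40 g) were anaesthetised with isoflurane. Each received 0.1 mL of HPLC-purified tracer, diluted in 0.9% NaCl to 3.7 MBq/mL (ethanol ≤10%), via a tail vein. Mice were decapitated at 2 or 60 min. Organs were dissected, weighed and γ-counted with background correction. SUV = (organ cpm/organ weight)/(total recovered counts/body weight). Blood mass was taken as 7% of body mass.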

[3] = system: Intestine; assay: Biodistribution in NMRI mouse intestine at 3.7 MBq/mL, iv after 2 mins by gamma counting; assay type: ADME, organism-based; settings: in vivo
Procedure, shortened: (§3)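 Male NMRI mice (30-40 g) under isoflurane (1.5-2.5% in oxygen) got 0.1 mL of HPLC-purified tracer diluted with 0.9% NaCl to 3.7 MBq/mL (ethanol ≤10%) via tail vein. Mice were decapitated at 2 or 60 min p.i., and organs, blood and urine were weighed and γ-counted. Values are background-corrected %ID or %ID/g, with blood mass taken as 7% of body mass.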

[4] = system: Kidney; assay: Biodistribution in NMRI mouse kidney assessed per gram of tissue at 3.7 MBq/mL, iv after 2 mins by gamma counting; assay type: ADME, organism-based; settings: in vivo; procedure, shortened: as §3
[5] = Drug level in normal rhesus monkey cerebellum assessed as standard uptake value at 81.2 MBq, iv after 14 mins by microPET; assay type: ADME, organism-based, Macaca mulatta; settings: in vivo; procedure, shortened: as §1
[6] = system: Heart; assay: Drug level in NMRI mouse heart assessed as standard uptake value at 3.7 MBq/mL, iv after 60 mins by gamma counting; assay type: ADME, organism-based; settings: in vivo, 1 h; procedure, shortened: as §2
[7] = Biodistribution in NMRI mouse cerebrum at 3.7 MBq/mL, iv after 60 mins by gamma counting; assay type: ADME, organism-based; settings: in vivo, 1 h; procedure, shortened: as §3
[8] = system: Cerebellum; assay: Biodistribution in NMRI mouse cerebellum at 3.7 MBq/mL, iv after 2 mins by gamma counting; assay type: ADME, organism-based; settings: in vivo; procedure, shortened: as §3
[9] = Drug level in normal rhesus monkey frontal cortex assessed as standard uptake value at 81.2 MBq, iv after 32.5 mins by microPET; assay type: ADME, organism-based, Macaca mulatta; settings: in vivo
[10] = Drug level in normal rhesus monkey cerebellum assessed as standard uptake value at 81.2 MBq, iv after 175 mins by microPET; assay type: ADME, organism-based, Macaca mulatta; settings: in vivo; procedure, shortened: as §1
[11] = Biodistribution in NMRI mouse cerebrum assessed per gram of tissue at 3.7 MBq/mL, iv after 2 mins by gamma counting; assay type: ADME, organism-based; settings: in vivo; procedure, shortened: as §3
[12] = system: Kidney; assay: Biodistribution in NMRI mouse kidney at 3.7 MBq/mL, iv after 60 mins by gamma counting; assay type: ADME, organism-based; settings: in vivo, 1 h; procedure, shortened: as §3
[13] = Drug level in normal rhesus monkey cerebellum assessed as standard uptake value at 81.2 MBq, iv after 10 mins by microPET; assay type: ADME, organism-based, Macaca mulatta; settings: in vivo; procedure, shortened: as §1
[14] = system: Lung; assay: Biodistribution in NMRI mouse lung assessed per gram of tissue at 3.7 MBq/mL, iv after 2 mins by gamma counting; assay type: ADME, organism-based; settings: in vivo; procedure, shortened: as §3
[15] = Drug level in normal rhesus monkey parietal cortex assessed as standard uptake value at 81.2 MBq, iv after 42.5 mins by microPET; assay type: ADME, organism-based, Macaca mulatta; settings: in vivo
[16] = system: Kidney; assay: Biodistribution in NMRI mouse kidney assessed per gram of tissue at 3.7 MBq/mL, iv after 60 mins by gamma counting; assay type: ADME, organism-based; settings: in vivo, 1 h; procedure, shortened: as §3
[17] = system: Cerebellum; assay: Biodistribution in NMRI mouse cerebellum assessed per gram of tissue at 3.7 MBq/mL, iv after 60 mins by gamma counting; assay type: ADME, organism-based; settings: in vivo, 1 h; procedure, shortened: as §3
[18] = Drug level in normal rhesus monkey cerebellum assessed as standard uptake value at 96.3 MBq, iv after 0.5 mins by microPET; assay type: ADME, organism-based, Macaca mulatta; settings: in vivo; procedure, shortened: as §1
[19] = Drug level in normal rhesus monkey thalamus assessed as standard uptake value at 96.3 MBq, iv after 27.5 mins by microPET; assay type: ADME, organism-based, Macaca mulatta; settings: in vivo
[20] = Drug level in normal rhesus monkey frontal cortex assessed as standard uptake value at 96.3 MBq, iv after 10 mins by microPET; assay type: ADME, organism-based, Macaca mulatta; settings: in vivo
[21] = Drug level in normal rhesus monkey white matter assessed as standard uptake value at 96.3 MBq, iv after 8 mins by microPET; assay type: ADME, organism-based, Macaca mulatta; settings: in vivo
[22] = Drug level in normal rhesus monkey cerebellum assessed as standard uptake value at 109.4 MBq, iv after 32.5 mins by microPET; assay type: ADME, organism-based, Macaca mulatta; settings: in vivo
Procedure, shortened: (§4)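 One normal rhesus monkey received each tracer via the vena saphena, with 1 day between injections. Dynamic μPET ran 180 min for 18F tracers (5×60 s, 5×120 s, 9×300 s, 12×600 s) and 90 min for the 11C tracer (5×60 s, 5×120 s, 9×300 s, 3×600 s). Filtered back-projection reconstruction (RAMP filter) was used. Time-activity curves were drawn to give regional SUV.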

[23] = Drug level in normal rhesus monkey cerebellum assessed as standard uptake value at 109.4 MBq, iv after 81 mins by microPET; assay type: ADME, organism-based, Macaca mulatta; settings: in vivo, 1.35 h
[24] = Drug level in normal rhesus monkey frontal cortex assessed as standard uptake value at 109.4 MBq, iv after 129 mins by microPET; assay type: ADME, organism-based, Macaca mulatta; settings: in vivo, 2.15 h
[25] = Drug level in normal rhesus monkey thalamus assessed as standard uptake value at 109.4 MBq, iv after 117 mins by microPET; assay type: ADME, organism-based, Macaca mulatta; settings: in vivo, 1.95 h
[26] = Drug level in normal rhesus monkey parietal cortex assessed as standard uptake value at 152.9 MBq, iv after 0.5 mins by microPET; assay type: ADME, organism-based, Macaca mulatta; settings: in vivo
[27] = Drug level in normal rhesus monkey parietal cortex assessed as standard uptake value at 152.9 MBq, iv after 8 mins by microPET; assay type: ADME, organism-based, Macaca mulatta; settings: in vivo
[28] = Drug level in normal rhesus monkey frontal cortex assessed as standard uptake value at 152.9 MBq, iv after 85 mins by microPET; assay type: ADME, organism-based, Macaca mulatta; settings: in vivo
Procedure, shortened: (§5)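 Single normal rhesus monkey; tracer given iv via the vena saphena, 1 day apart from the other tracer injections. Dynamic μPET ran 90 min (5×60 s, 5×120 s, 9×300 s, 3×600 s). Images were reconstructed by filtered back projection with a RAMP filter. Regional time-activity curves were expressed as SUV.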

[29] = Drug level in normal rhesus monkey frontal cortex assessed as standard uptake value at 152.9 MBq, iv after 65 mins by microPET; assay type: ADME, organism-based, Macaca mulatta; settings: in vivo; procedure, shortened: as §5
[30] = Drug level in normal rhesus monkey pons assessed as standard uptake value at 152.9 MBq, iv after 14 mins by microPET; assay type: ADME, organism-based, Macaca mulatta; settings: in vivo
[31] = Drug level in normal rhesus monkey thalamus assessed as standard uptake value at 152.9 MBq, iv after 2.5 mins by microPET; assay type: ADME, organism-based, Macaca mulatta; settings: in vivo
[32] = Drug level in normal rhesus monkey parietal cortex assessed as standard uptake value at 152.9 MBq, iv after 47.5 mins by microPET; assay type: ADME, organism-based, Macaca mulatta; settings: in vivo
[33] = Drug level in normal rhesus monkey white matter assessed as standard uptake value at 152.9 MBq, iv after 47.5 mins by microPET; assay type: ADME, organism-based, Macaca mulatta; settings: in vivo
[34] = Drug level in normal rhesus monkey cerebellum assessed as standard uptake value at 152.9 MBq, iv after 57.5 mins by microPET; assay type: ADME, organism-based, Macaca mulatta; settings: in vivo; procedure, shortened: as §4

Q: Which SUV [1] does the source give for `CNc1ccc2nc(-c3ccc([18F])cc3)sc2c1` here?
A: The SUV was 1.602.

Q: And the SUV [2]?
A: Its SUV is 2.5.

Q: And the Drug uptake [3]?
A: Its Drug uptake is 11%.

Q: And the Drug uptake [4]?
A: Its Drug uptake is 12.6%.

Q: And the SUV [5]?
A: Its SUV is 2.614.

Q: And the SUV [6]?
A: Its SUV is 0.4.

Q: What about the Drug uptake [7] of the same compound?
A: Its Drug uptake is 0.44%.

Q: What about the Drug uptake [8] of the same compound?
A: Its Drug uptake is 1.19%.

Q: And the SUV [9]?
A: The SUV was 5.574.

Q: And the SUV [10]?
A: The SUV was 1.384.

Q: And the Drug uptake [11]?
A: Its Drug uptake is 12.13%.

Q: And the Drug uptake [12]?
A: Its Drug uptake is 3.2%.

Q: And the SUV [13]?
A: Its SUV is 3.021.

Q: And the Drug uptake [14]?
A: Its Drug uptake is 7.3%.

Q: What about the SUV [15] of the same compound?
A: The SUV was 3.863.

Q: What about the Drug uptake [16] of the same compound?
A: The Drug uptake was 4.6%.

Q: And the Drug uptake [17]?
A: The Drug uptake was 1.26%.

Q: Which results are given for `CN(C)c1ccc2nc(-c3ccc([18F])cc3)sc2c1`?
A: SUV [18]: 0.54; SUV [2]: 2.9; Drug uptake [3]: 10%; Drug uptake [4]: 11.7%; SUV [6]: 0.5; SUV [19]: 2.31; Drug uptake [7]: 0.65%; Drug uptake [8]: 0.77%; SUV [20]: 2.13; Drug uptake [11]: 8.84%; SUV [21]: 1.16; Drug uptake [12]: 4.8%; Drug uptake [14]: 8%; Drug uptake [16]: 6.5%; Drug uptake [17]: 2.24%

Q: With `Nc1ccc2nc(-c3ccc([18F])cc3)sc2c1` as the compound, how does the SUV [2] read?
A: The SUV was 2.8.

Q: And the SUV [22]?
A: Its SUV is 4.03.

Q: What about the Drug uptake [3] of the same compound?
A: Its Drug uptake is 11.1%.

Q: And the Drug uptake [4]?
A: The Drug uptake was 13.3%.

Q: What about the SUV [6] of the same compound?
A: Its SUV is 0.2.

Q: And the SUV [23]?
A: Its SUV is 2.87.

Q: And the Drug uptake [7]?
A: Its Drug uptake is 0.32%.

Q: What about the Drug uptake [8] of the same compound?
A: Its Drug uptake is 1.74%.

Q: What about the Drug uptake [11] of the same compound?
A: Its Drug uptake is 13.97%.

Q: What about the SUV [24] of the same compound?
A: The SUV was 4.06.

Q: And the Drug uptake [12]?
A: The Drug uptake was 1%.

Q: What about the Drug uptake [14] of the same compound?
A: Its Drug uptake is 8.9%.

Q: What about the Drug uptake [16] of the same compound?
A: The Drug uptake was 1.8%.

Q: And the SUV [25]?
A: The SUV was 4.66.

Q: And the Drug uptake [17]?
A: The Drug uptake was 1.34%.

Q: For `[11CH3]Nc1ccc(-c2nc3ccc(O)cc3s2)cc1` [PITTSBURGH COMPOUND B], which SUV [26] is on record?
A: Its SUV is 0.039.

Q: And the SUV [2]?
A: The SUV was 1.3.

Q: And the SUV [27]?
A: The SUV was 2.207.

Q: And the SUV [28]?
A: Its SUV is 0.625.

Q: What about the SUV [29] of the same compound?
A: The SUV was 0.653.

Q: What about the SUV [30] of the same compound?
A: The SUV was 2.04.

Q: What about the SUV [31] of the same compound?
A: Its SUV is 1.195.

Q: What about the SUV [32] of the same compound?
A: The SUV was 0.862.

Q: What about the Drug uptake [3] of the same compound?
A: Its Drug uptake is 12%.

Q: And the SUV [33]?
A: Its SUV is 0.943.

Q: What about the SUV [34] of the same compound?
A: Its SUV is 0.764.

Q: What about the Drug uptake [4] of the same compound?
A: The Drug uptake was 19.9%.

Q: What about the SUV [6] of the same compound?
A: The SUV was 0.7.

Q: What about the Drug uptake [7] of the same compound?
A: Its Drug uptake is 0.18%.

Q: And the Drug uptake [8]?
A: The Drug uptake was 0.17%.

Q: What about the Drug uptake [11] of the same compound?
A: The Drug uptake was 3.6%.

Q: What about the Drug uptake [12] of the same compound?
A: Its Drug uptake is 4.8%.

Q: And the Drug uptake [14]?
A: The Drug uptake was 3.6%.

Q: What about the Drug uptake [16] of the same compound?
A: Its Drug uptake is 9.1%.

Q: What about the Drug uptake [17] of the same compound?
A: The Drug uptake was 0.31%.
